Biological target: T1, Liver carboxylesterase 1 (Homo sapiens, UniProt P23141)
T1 sequence (P23141 whole entry): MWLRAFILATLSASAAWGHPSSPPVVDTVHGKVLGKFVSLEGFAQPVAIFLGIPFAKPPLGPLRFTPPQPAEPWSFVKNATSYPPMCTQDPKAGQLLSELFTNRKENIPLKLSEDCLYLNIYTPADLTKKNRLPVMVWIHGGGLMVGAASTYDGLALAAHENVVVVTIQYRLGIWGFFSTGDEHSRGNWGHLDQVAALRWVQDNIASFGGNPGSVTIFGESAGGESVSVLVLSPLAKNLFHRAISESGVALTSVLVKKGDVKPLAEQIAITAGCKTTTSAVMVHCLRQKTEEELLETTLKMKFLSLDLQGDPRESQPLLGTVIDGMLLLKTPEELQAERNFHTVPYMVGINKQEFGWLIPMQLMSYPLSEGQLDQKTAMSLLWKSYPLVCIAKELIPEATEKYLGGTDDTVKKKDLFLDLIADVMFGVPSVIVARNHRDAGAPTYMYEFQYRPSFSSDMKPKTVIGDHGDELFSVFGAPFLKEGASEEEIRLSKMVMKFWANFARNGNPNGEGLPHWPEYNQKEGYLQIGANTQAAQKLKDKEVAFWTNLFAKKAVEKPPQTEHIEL
Assay: Inhibition of human CE1 using o-NPA as substrate
Conditions: not given; call rule not given here
In short: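 Recombinant human CE1 was purified from serum-free media of baculovirus-infected Spodoptera frugiperda cells secreting the enzyme. Activity was read spectrophotometrically with o-nitrophenyl acetate as substrate. At least 8 inhibitor concentrations were used and Ki was derived from them.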

SMILES | Ki [µM]
Cc1cccc2c1ccc1c3c(c(=O)oc(=O)c12)[C@@H](C)CO3 | 0.0036
Cc1cccc2c1ccc1c3occ(C)c3c(=O)oc(=O)c21 | 0.0024

Biological target: not listed separately
Assay: Inhibition of human intestinal carboxylesterase using o-nitrophenyl acetate as substrate
Conditions: not given
In short: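 Recombinant hiCE secreted from baculovirus-infected Spodoptera frugiperda cells and purified from serum-free medium. Activity measured spectrophotometrically with o-nitrophenyl acetate as substrate. Routinely at least 8 inhibitor concentrations tested, and Ki derived.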

SMILES | Ki [µM]
Cc1cccc2c1ccc1c3c(c(=O)oc(=O)c12)[C@@H](C)CO3 | 0.00061
Cc1cccc2c1ccc1c3occ(C)c3c(=O)oc(=O)c21 | 0.00082
C[C@H]1COc2c1c(=O)oc(=O)c1c3c(ccc21)C(C)(C)CCC3 | 0.00075
Cc1coc2c1c(=O)oc(=O)c1c3c(ccc12)C(C)(C)CCC3 | 0.0014

Biological target: T2, Acetylcholinesterase (Homo sapiens, UniProt P22303)
Assay: Inhibition of human AChE using acetylthiocholine as substrate
Conditions: not given

T2 sequence (P22303 whole entry): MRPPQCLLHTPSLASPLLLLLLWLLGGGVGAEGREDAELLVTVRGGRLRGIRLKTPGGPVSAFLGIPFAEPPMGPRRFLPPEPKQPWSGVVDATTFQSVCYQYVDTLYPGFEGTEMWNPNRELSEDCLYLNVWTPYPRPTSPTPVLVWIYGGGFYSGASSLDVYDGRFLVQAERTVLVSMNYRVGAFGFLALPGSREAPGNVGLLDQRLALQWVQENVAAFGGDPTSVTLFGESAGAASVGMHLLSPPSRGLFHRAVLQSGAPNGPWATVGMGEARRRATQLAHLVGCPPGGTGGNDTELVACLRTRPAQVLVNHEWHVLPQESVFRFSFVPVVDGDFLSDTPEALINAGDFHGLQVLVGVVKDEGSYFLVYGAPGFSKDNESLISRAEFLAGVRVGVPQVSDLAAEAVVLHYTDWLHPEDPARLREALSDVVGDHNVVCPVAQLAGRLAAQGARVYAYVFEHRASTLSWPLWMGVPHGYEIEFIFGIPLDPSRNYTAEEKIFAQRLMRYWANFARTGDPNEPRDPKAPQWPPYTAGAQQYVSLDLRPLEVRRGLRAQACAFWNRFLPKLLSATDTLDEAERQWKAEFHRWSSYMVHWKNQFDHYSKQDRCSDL

SMILES | IC50 [µM]
Cc1cccc2c1ccc1c3c(c(=O)oc(=O)c12)[C@@H](C)CO3 | 10.1
Cc1cccc2c1ccc1c3occ(C)c3c(=O)oc(=O)c21 | > 10
C[C@H]1COc2c1c(=O)oc(=O)c1c3c(ccc21)C(C)(C)CCC3 | 3.21
Cc1coc2c1c(=O)oc(=O)c1c3c(ccc12)C(C)(C)CCC3 | 3.31

Biological target: T3, Cholinesterase (Homo sapiens, UniProt P06276)
Assay: Inhibition of human BuChE using butyrylhiocholine as substrate
Conditions: not given

T3 sequence (P06276 whole entry): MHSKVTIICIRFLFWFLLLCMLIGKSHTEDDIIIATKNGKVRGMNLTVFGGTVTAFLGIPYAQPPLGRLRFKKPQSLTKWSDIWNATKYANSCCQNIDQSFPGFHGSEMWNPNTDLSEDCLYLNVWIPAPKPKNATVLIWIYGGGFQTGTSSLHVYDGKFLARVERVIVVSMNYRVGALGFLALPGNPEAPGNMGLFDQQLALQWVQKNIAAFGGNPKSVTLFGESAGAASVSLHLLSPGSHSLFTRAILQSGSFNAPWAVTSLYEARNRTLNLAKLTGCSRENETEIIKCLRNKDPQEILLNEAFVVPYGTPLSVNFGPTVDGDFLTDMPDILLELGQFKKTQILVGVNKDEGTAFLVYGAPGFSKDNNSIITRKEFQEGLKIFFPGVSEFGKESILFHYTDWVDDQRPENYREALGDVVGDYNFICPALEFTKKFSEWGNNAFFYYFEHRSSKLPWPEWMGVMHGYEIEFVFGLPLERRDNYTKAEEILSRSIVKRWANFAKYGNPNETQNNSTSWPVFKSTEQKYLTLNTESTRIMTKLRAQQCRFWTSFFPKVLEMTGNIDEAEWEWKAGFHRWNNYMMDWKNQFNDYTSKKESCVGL

SMILES | IC50 [µM]
Cc1cccc2c1ccc1c3c(c(=O)oc(=O)c12)[C@@H](C)CO3 | 7.82
Cc1cccc2c1ccc1c3occ(C)c3c(=O)oc(=O)c21 | > 10
C[C@H]1COc2c1c(=O)oc(=O)c1c3c(ccc21)C(C)(C)CCC3 | 2.84
Cc1coc2c1c(=O)oc(=O)c1c3c(ccc12)C(C)(C)CCC3 | 7.88

Biological target: T4, carboxylesterase 1 (CE1) (Homo sapiens, UniProt P23141)
T4 sequence (P23141 whole entry): T1 sequence (P23141 whole entry)
Assay: Irreversible inhibition of human CE1 assessed as residual activity preincubated with enzyme followed by compound dilution measured after 18 hrs using o-NPA as substrate relative to control
Conditions: probe o-NPA, read-out: Activity

SMILES | activity at 18 h [%]
Cc1cccc2c1ccc1c3c(c(=O)oc(=O)c12)[C@@H](C)CO3 | 9
Cc1cccc2c1ccc1c3occ(C)c3c(=O)oc(=O)c21 | 54
O=C(C(=O)c1ccccc1)c1ccccc1 [BENZIL] | 85
C[C@H]1COc2c1c(=O)oc(=O)c1c3c(ccc21)C(C)(C)CCC3 | 3 to 16
Cc1coc2c1c(=O)oc(=O)c1c3c(ccc12)C(C)(C)CCC3 | 6 to 10

System: not listed separately
Assay: Irreversible inhibition of human intestinal carboxylesterase assessed as residual activity preincubated with enzyme followed by compound dilution measured after 18 hrs using o-NPA as substrate relative to control
Conditions: not given
In short: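 Purified recombinant hiCE pre-incubated with inhibitor, then extensively diluted and passed through size-exclusion filtration to remove free compound. Recovered protein assayed for residual esterase activity with o-NPA. Benzil (reversible inhibitor) and DMSO (solvent) served as controls.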

SMILES | Activity [%]
Cc1cccc2c1ccc1c3c(c(=O)oc(=O)c12)[C@@H](C)CO3 | 18
Cc1cccc2c1ccc1c3occ(C)c3c(=O)oc(=O)c21 | 4
O=C(C(=O)c1ccccc1)c1ccccc1 [BENZIL] | 98
C[C@H]1COc2c1c(=O)oc(=O)c1c3c(ccc21)C(C)(C)CCC3 | 1 to 9
Cc1coc2c1c(=O)oc(=O)c1c3c(ccc12)C(C)(C)CCC3 | 0.1 to 40

Biological target: T1, Liver carboxylesterase 1
Assay: Binding affinity to serine residue of human CE1 assessed as adduct formation at 10 uM by mass spectrum analysis
Conditions: not given
In short: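 hCE1 purified from serum-free medium of baculovirus-infected Spodoptera frugiperda cells, incubated with 10μM inhibitor. Unbound compound removed by dilution and repeated size-exclusion spin chromatography. Intact mass by ESI positive-mode MS (600–2800 m/z) in 3:2 water-acetonitrile with 0.1% formic acid, 2 min acquisition. Spectra deconvoluted, and adduct read as mass shift versus DMSO-treated protein.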

SMILES | Activity
Cc1cccc2c1ccc1c3c(c(=O)oc(=O)c12)[C@@H](C)CO3 | Active
O=S(=O)(F)Cc1ccccc1 [PHENYLMETHYLSULFONYLFLUORIDE] | Active
Cc1coc2c1c(=O)oc(=O)c1c3c(ccc12)C(C)(C)CCC3 | Active

Biological target: T4, carboxylesterase 1 (CE1)
Assay: Inhibition of human CE1 expressed in human U373MG cells assessed as reduction in enzyme-mediated oseltamivir hydrolysis at 10 uM preincubated for 10 mins followed by oseltamivir addition measured after 30 mins by UPLC-MS analysis relative to control
Type: cell-based
Conditions: U373MG cells that express human CE1, probe oseltamivir
In short: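 U373MG glioblastoma cells expressing hCE1 (~10^6 per well) pretreated 10 min with 10μM inhibitor, then given oseltamivir (20μM final). After 30 min, media harvested, mixed with an equal volume of acetonitrile and centrifuged. Oseltamivir carboxylate quantified by UPLC (C18, water:acetonitrile gradient) with MS detection. Expressed as percent of DMSO-treated cells. Benzil used as positive control; duplicate points.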

SMILES | inhibition at 0.5 h, 10 µM [%]
Cc1cccc2c1ccc1c3c(c(=O)oc(=O)c12)[C@@H](C)CO3 | 99
Cc1cccc2c1ccc1c3occ(C)c3c(=O)oc(=O)c21 | > 70
C[C@H]1COc2c1c(=O)oc(=O)c1c3c(ccc21)C(C)(C)CCC3 | > 70
Cc1coc2c1c(=O)oc(=O)c1c3c(ccc12)C(C)(C)CCC3 | > 70

Biological target: T4, carboxylesterase 1 (CE1)
Assay: Inhibition of human CE1 expressed in human U373MG cells assessed as reduction in enzyme-mediated oseltamivir hydrolysis by measuring oseltamivir carboxylate level at 10 uM preincubated for 10 mins followed by oseltamivir addition measured after 30 mins by UPLC-MS analysis relative to control
Type: cell-based
Parameters: scale not given: the % may be the effect or the level left
Conditions: U373MG cells that express human CE1, probe oseltamivir, read-out: Activity
In short: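 U373MG glioblastoma cells engineered to express hCE1 (~10^6 per well) were pre-incubated 10 min with 10μM inhibitor, then oseltamivir was added (20μM final) for 30 min. Media were harvested, mixed with an equal volume of acetonitrile and centrifuged. Oseltamivir carboxylate was measured by UPLC (C18, water:acetonitrile gradient) with MS detection, as percent of DMSO-treated cells. Benzil was the positive control; duplicate points.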

SMILES | activity at 0.5 h, 10 µM [%]
Cc1cccc2c1ccc1c3c(c(=O)oc(=O)c12)[C@@H](C)CO3 | 1
Cc1cccc2c1ccc1c3occ(C)c3c(=O)oc(=O)c21 | 12
O=C(C(=O)c1ccccc1)c1ccccc1 [BENZIL] | 5
C[C@H]1COc2c1c(=O)oc(=O)c1c3c(ccc21)C(C)(C)CCC3 | 10
Cc1coc2c1c(=O)oc(=O)c1c3c(ccc12)C(C)(C)CCC3 | 27

Biological target: T2, Acetylcholinesterase
Assay: Inhibition of human AChE at 10 uM using acetylthiocholine as substrate relative to control
Conditions: not given

SMILES | inhibition [%]
Cc1cccc2c1ccc1c3c(c(=O)oc(=O)c12)[C@@H](C)CO3 | 66
Cc1cccc2c1ccc1c3occ(C)c3c(=O)oc(=O)c21 | 47
C[C@H]1COc2c1c(=O)oc(=O)c1c3c(ccc21)C(C)(C)CCC3 | 68
Cc1coc2c1c(=O)oc(=O)c1c3c(ccc12)C(C)(C)CCC3 | 65

Biological target: T3, Cholinesterase
Assay: Inhibition of human BuChE at 10 uM using butyrylhiocholine as substrate relative to control
Conditions: not given

SMILES | inhibition [%]
Cc1cccc2c1ccc1c3c(c(=O)oc(=O)c12)[C@@H](C)CO3 | 61
Cc1cccc2c1ccc1c3occ(C)c3c(=O)oc(=O)c21 | 32
C[C@H]1COc2c1c(=O)oc(=O)c1c3c(ccc21)C(C)(C)CCC3 | 69
Cc1coc2c1c(=O)oc(=O)c1c3c(ccc12)C(C)(C)CCC3 | 38

— ChEMBL document CHEMBL4266021 (J Nat Prod, 2018)
